Experimental data as given in paper PMC3756490 (Journal of medicinal chemistry, 2012).

Assays:
[1] = tested on: HIF transcriptional activity; assay: HIF-dependent luciferase reporter assay in LN229-V6R cells under hypoxia; assay type: cell-based, human; conditions: for inhibition of HIF-1 transcriptional activity (HRE-mediated luciferase) at 10 μM: one day
Outline: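 LN229-V6R cells carry a stably integrated hypoxia/HIF-inducible luciferase reporter and were grown in DMEM with 10% serum. Cells were seeded at 3 × 10⁴ per well, held in normoxia (21% O₂, 5% CO₂) for 24 h, then given DMEM with 1% DMSO with or without test compound (2.5, 5.0, 10.0 μM). After 1 h at 37 °C, cells went to hypoxia (1% O₂) for 24 h. Cells were washed and lysed, and extract luminescence was read with luciferase substrate. Triplicates, expressed as % of untreated control.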

[2] = LogP7.4 measurement; assay type: physicochemical; conditions: pH 7.4; shake flask method (6a, 6g) or HPLC method (1, 6b-6f, 6h-6l)
Outline: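 Shake-flask method (OECD 107): 1-octanol and 0.2 M phosphate buffer pH 7.4 were mutually presaturated by stirring for 24 h at room temperature. 1–2 mg test compound was partitioned between 2 mL each phase, in duplicate. The aqueous phase was quantified by HPLC at 254 nm against standard curves. HPLC method (OECD 117): C₁₈ column with methanol:water:triethylamine 70:30:0.1 at 2 mL/min, calibrated with the shake-flask compounds, aniline, benzene, toluene and chlorobenzene.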

[3] = tested on: HIF-1α; assay: HIF-1α protein levels in LN229-V6R cells under hypoxia by western blot; assay type: cell-based, human; conditions: 3-100 μM, hypoxia 24 hours
Outline: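 LN229-V6R cells (2 × 10⁵) were seeded in 35 mm dishes and kept under normoxia for 24 h. Fresh DMEM with 1% DMSO and test compound (3, 6, 12, 25, 50 or 100 μM) was added, then 1 h at 37 °C in normoxia, then 24 h in hypoxia (1% O₂). Lysates in SDS loading buffer were run on a 4–12.5% gradient gel and blotted with anti-HIF-1α (1:500) and anti-β-actin (1:3,000), with HRP/ECL detection. Each blot was done at least twice.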

[4] = metabolic stability in mouse liver homogenate; assay type: in vitro ADME; conditions: mouse liver homogenate in PBS (1:2 w/v), pH 7.4
Outline: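 Test compound (20 μM) was incubated at 37 °C with shaking in fresh mouse liver homogenate in PBS pH 7.4 (1/2 w/v). At set times, samples were extracted with acetonitrile, dried and reconstituted in mobile phase. They were quantified by reverse-phase C₈ HPLC with photodiode-array detection, using α-naphthoflavone (2 μM) as internal standard and standard curves linear over 1–50 μM. Run in triplicate.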

[5] = tested on: LN229-Lux cells (constitutive luciferase reporter gene); assay: constitutive luciferase reporter control assay in LN229-Lux cells; assay type: cell-based, human; conditions: control for inhibition of luciferase per se
Outline: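 LN229-Lux cells carry a constitutive luciferase reporter driven by a retroviral LTR promoter. They were grown in DMEM with 10% serum, seeded at 3 × 10⁴ per well and treated with test compound in 1% DMSO medium under normoxia. Lysates were read for luminescence with luciferase substrate. Values are % of untreated control extracts, in triplicates.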

Structure (SMILES)	inhibition of HIF-1 transcriptional activity (HRE-mediated luciferase) at 10 μM [1]	logP7.4 [2]	luciferase activity in LN229-Lux cells (constitutive reporter) [5]	other results
COc1cc(CN(C(C)C)S(=O)(=O)c2ccccn2)cc2c1OC(C)(C)C=C2 [Compound 6g, N-[(8-methoxy-2,2-dimethyl-2H-chromen-6-yl)methyl]-N-(propan-2-yl)pyridine-2-sulfonamide]	60 ∼ 80%	1.2 ∼ 1.3		
CC(C)CN(Cc1cc(O)c2c(c1)C=CC(C)(C)O2)S(=O)(=O)c1ccccn1 [Compound 6h, N-[(8-hydroxy-2,2-dimethyl-2H-chromen-6-yl)methyl]-N-(2-methylpropan-1-yl)pyridine-2-sulfonamide]		1.2 ∼ 1.3		
CC(C)CN(Cc1cc(O)c2c(c1)C=CC(C)(C)O2)S(=O)(=O)c1ccncc1 [Compound 6l, N-[(8-hydroxy-2,2-dimethyl-2H-chromen-6-yl)methyl]-N-(2-methylpropan-1-yl)pyridine-4-sulfonamide]	60 ∼ 80%	1.2 ∼ 1.3		concentration from which HIF-1α levels decreased dose-dependently [3]: 25 µM; half-life at 20 μM [4]: 13 to 20 h
CC(C)N(Cc1ccc2c(c1)C=CC(C)(C)O2)S(=O)(=O)c1ccccn1 [Compound 6a, N-[(2,2-dimethyl-2H-chromen-6-yl)methyl]-N-(propan-2-yl)pyridine-2-sulfonamide]	completely			
COc1ccc(S(=O)(=O)N(Cc2ccc3c(c2)C=CC(C)(C)O3)c2ccccc2)cc1OC [Compound 1, 3,4-dimethoxy-N-[(2,2-dimethyl-2H-chromene-6-yl)methyl]-N-phenylbenzenesulfonamide]			reduced luciferase activity only in LN229-V6R cells under hypoxia	
CO[C@H]1/C=C\C=C(/C)C(=O)NC2=CC(=O)C(NCCN(C)C)=C(C[C@@H](C)C[C@H](OC)[C@H](O)[C@@H](C)/C=C(\C)[C@@H]1OC(N)=O)C2=O [Compound 17-DMAG, reference compound]			inhibited both reporter cell lines	luciferase activity in LN229-V6R cells (qualitative) [1]: inhibited both reporter cell lines
